Screens as filed in PubChem BioAssay.
TCR CD3 inh: inhibitors of human TCR-CD3 interaction, primary screen, biochemical, fluorescence, TAMRA-labeled TCR probe | T-cell receptor (TCR) | inhibition, % at 9.4 µM | 360,000 tested, 0.37% active | AID 651800, 2012; in the data active = inhibition above about 19%;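 also: recombinant mutant TCR 2C K166C tagged with TAMRA read by polarization; 0% = receptor in buffer alone and 100% = receptor with positive control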
Apaf-1 inh: inhibitors of human Apaf-1 apoptosome, primary screen, biochemical, DEVD-Rh110 fluorescence, uHTS | Apoptotic protease-activating factor 1 (Homo sapiens), O14727 | reconstituted apoptosome caspase-3 activity | inhibition, % at 20 µM | 330,000 tested, 0.71% active | AID 489030, 2010; active = inhibition of at least 40% at 20 µM;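 also: plate controls were DMSO wells for no effect and DEVD-CHO caspase inhibitor wells for full effect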
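Medium: Hepes buffer, pH 7.5 / System: biochemical Apaf-1 apoptosome reconstitution / Measured by: Rh110 fluorescence, excitation 480 nm, emission 540 nm / Times: compound with Apaf-1, dATP, procaspase-3 30 min, then 50 min reaction, room temperature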
TDP2 inh: human TDP2 enzyme inhibitors, primary screen, biochemical, epi absorbance, recombinant enzyme; Tyrosyl-DNA phosphodiesterase 2 (Homo sapiens), O95551; T5PNP hydrolysis, p-nitrophenol absorbance 415 nm; inhibition, % at 12.8 µM; 370,000 tested, 0.34% active; AID 720702, 2013;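 active = inhibition above the mean of all tested compounds plus 3 SD, set per campaign, cut at about 25% in these data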;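 also: 0% = DMSO with enzyme and 100% = buffer with substrate but no TDP2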
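Material: recombinant human TDP2; quantity: TDP2 enzyme at 120 nM final; medium: Tris-HCl pH 7.5 with MgCl2; compound: single concentration, 12.8 µM nominal, with 1% DMSO; incubation: 2 h enzyme incubation at 37 °C; signal: epi absorbance; measure: percent inhibition; benchmarks: high control without enzyme, low control DMSO plus TDP2; repeats: singlicate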
SIAE inh: human SIAE inhibitors, primary screen, biochemical, fluorescence polarization, FP-Rh probe, 1536-well HTS; Sialate O-acetylesterase (Homo sapiens), Q9HAT2; SIAE FP-Rh probe binding; inhibition, % at 9.66 µM; 370,000 tested, 0.69% active; AID 1053197, 2014;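 active = inhibition above a cutoff: mean of compounds within the control limits plus 3 SD of those, cut at about 17% in these data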;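 also: 0% = plate median of compound wells and 100% = probe without SIAE protein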
Target sequence (Q9HAT2 whole entry, looked up): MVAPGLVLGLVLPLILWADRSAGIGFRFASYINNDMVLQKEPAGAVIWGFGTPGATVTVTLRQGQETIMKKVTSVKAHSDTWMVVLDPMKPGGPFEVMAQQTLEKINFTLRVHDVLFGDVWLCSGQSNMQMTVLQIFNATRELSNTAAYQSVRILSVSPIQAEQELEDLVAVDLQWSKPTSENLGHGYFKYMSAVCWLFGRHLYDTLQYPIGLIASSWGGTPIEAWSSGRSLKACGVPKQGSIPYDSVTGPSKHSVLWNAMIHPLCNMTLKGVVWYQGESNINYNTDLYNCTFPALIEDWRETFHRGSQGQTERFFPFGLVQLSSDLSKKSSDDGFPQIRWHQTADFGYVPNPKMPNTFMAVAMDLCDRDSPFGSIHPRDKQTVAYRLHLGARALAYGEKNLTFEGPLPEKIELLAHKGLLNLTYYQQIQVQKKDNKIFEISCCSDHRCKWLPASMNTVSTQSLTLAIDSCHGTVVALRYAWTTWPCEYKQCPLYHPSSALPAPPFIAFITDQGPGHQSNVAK
PAD4 FP inh: human PAD4 inhibitors, primary screen, biochemical, fluorescence polarization, 1536-well format | Protein-arginine deiminase type-4 (Homo sapiens), Q9UM07 | recombinant PAD4, RCA probe fluorescence polarization | inhibition, % at 6.36 µM | 330,000 tested, 0.41% active;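 active = percent inhibition above a cutoff equal to the mean of all tested compounds plus 3 SD, cut at about 15% in these data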;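 also: 0% = PAD4 with RCA probe and DMSO and 100% = probe without PAD4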
GSTO1 inh: inhibitors of recombinant GSTO1, primary screen, counter-screen for RBBP9 inhibitor project, biochemical, fluorescence polarization | Glutathione S-transferase omega-1 (Homo sapiens), P78417 | activity-based probe fluorescence polarization | inhibition, % at 5.96 µM | 300,000 tested, 1.1% active | AID 1974, 2009;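 active = inhibition above the campaign mean inhibition plus 3 SD, cut at about 35% in these data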;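 also: 0% = GSTO1-1 with DMSO and 100% = wells lacking GSTO1-1 enzyme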
GSTO1 confirm: GSTO1 inhibitor hit confirmation, counter-screen for RBBP9 inhibitor project, biochemical, fluorescence polarization, triplicate | 2,400 tested, 54% active | AID 2176, 2009 | recombinant GSTO1, probe fluorescence polarization | inhibition, % at 5.96 µM | shares compounds with GSTO1 inh;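 active = inhibition above the primary screen's cutoff, its mean inhibition plus 3 SD, cut at about 35% in these data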;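 also: loss of polarization as inhibitors block binding of rhodamine sulfonate ester activity probe; 0% = GSTO1 with DMSO and 100% = wells lacking GSTO1 enzyme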
PAD4 FP conf: human PAD4 inhibitors, confirmation, biochemical, fluorescence polarization; inhibition, % at 6.36 µM; recombinant PAD4, RCA probe fluorescence polarization; 1,200 tested, 28% active; shares compounds with PAD4 FP inh; AID 488796, 2010;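 active = mean inhibition across replicates above the hit cutoff set by the earlier primary screen, cut at about 15% in these data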;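 also: inhibitors block active-site labeling by the probe so polarization falls; 0% = PAD4 with probe and DMSO and 100% = probe without PAD4 enzyme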
Apaf-1 inh conf: Apaf-1 inhibitors, single-dose retest, confirmation, biochemical, fluorescence, DEVD-Rh110, 20 µM; shares compounds with Apaf-1 inh; reconstituted apoptosome, caspase-3 DEVD-Rh110 fluorescence; inhibition, % at 20 µM; 1,800 tested, 25% active; AID 504614, 2011;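 active = mean inhibition of at least 40% at 20 µM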;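 also: plate controls were DMSO wells for no effect and DEVD-CHO caspase inhibitor control wells for full effect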
Rh110 interf inh: Rh110 fluorescence interference by putative Apaf-1 inhibitors, confirmation, artefact control for Apaf-1 inhibitor project, biochemical, 20 µM. shares compounds with Apaf-1 inh. quenched caspase reaction. activation (fluorescence interference), % at 20 µM. 1,800 tested, under 10 active. AID 504615, 2011;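 active = signal rise of 40% or more at 20 µM, treated as a fluorescence artifact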
Fluor interf inh: fluorescence interference of Apaf-1 inhibitor hits, dose response, artefact control for Apaf-1 inhibitor project; shares compounds with Apaf-1 inh; fluorescence interference counterscreen, Apaf-1 assay format; IC50, µM; 460 tested, under 10 active; call rule not given here
TDP2 confirm: human TDP2 enzyme inhibitors, retest, confirmation, biochemical, epi absorbance, recombinant enzyme | shares compounds with TDP2 inh | absorbance read-out | inhibition, % at 12.8 µM | 1,100 tested, 22% active | AID 743263, 2014; in the data active = inhibition above about 25%;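 also: 0% = vehicle with enzyme and 100% = no enzyme buffer only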
The depositor's hits bear a star. Sampled rows, rich in hits. Any-hit rate of the full collection: about 2.4%.

`O=C(c1ccc(F)cc1)N1CCN(Cc2ccccc2)CC1` gave TCR CD3 inh 2, Apaf-1 inh 8, TDP2 inh 9, SIAE inh -3, PAD4 FP inh 5 and GSTO1 inh -2.
Screening COc1cc(/C=C2\C(=O)N(c3ccc(NC(C)=O)cc3)N=C2c2ccccc2)ccc1O returned TCR CD3 inh -11, Apaf-1 inh 39, TDP2 inh 54*, SIAE inh 14, PAD4 FP inh 62*, GSTO1 inh 76*, GSTO1 confirm 27, PAD4 FP conf 5 and TDP2 confirm 12.
CC(C)N(C(=O)Nc1ccc2nsnc2c1)C(C)C was read as TCR CD3 inh 5, Apaf-1 inh 97*, TDP2 inh 88*, SIAE inh 2, PAD4 FP inh 78*, GSTO1 inh 98*, GSTO1 confirm 77*, PAD4 FP conf 1, Apaf-1 inh conf 96*, Rh110 interf inh 0, Fluor interf inh >100 and TDP2 confirm 61*.
For O=C1CC(N2CCOCC2)=NN1c1ccc([N+](=O)[O-])cc1 the results were TCR CD3 inh -3, Apaf-1 inh 94*, TDP2 inh 65*, SIAE inh 11, PAD4 FP inh 12, GSTO1 inh 48*, GSTO1 confirm 11, Apaf-1 inh conf 15, Rh110 interf inh 6 and TDP2 confirm 6.
Screening COc1ccc2ccccc2c1/C=N/NC(=S)Nc1cc(S(=O)(=O)N2CCOCC2)ccc1N1CCOCC1 returned TCR CD3 inh 4, Apaf-1 inh -8, TDP2 inh 5, SIAE inh 1, PAD4 FP inh 3 and GSTO1 inh -9.
CC(=O)C1=C(C)OC2(O)c3ccccc3C(=O)C12O (stereo not drawn) was read as TCR CD3 inh -4, Apaf-1 inh 93*, TDP2 inh 57*, SIAE inh 0, PAD4 FP inh -11, GSTO1 inh 72*, GSTO1 confirm 80*, Apaf-1 inh conf 90*, Rh110 interf inh 4, Fluor interf inh >100 and TDP2 confirm 61*.
COCCNC(=S)Nc1ccc(Cl)c(Cl)c1 was read as TCR CD3 inh -5, Apaf-1 inh -3, TDP2 inh -1, SIAE inh 3, PAD4 FP inh -4 and GSTO1 inh 7.
Cn1cnnc1SCC(=O)n1c2ccccc2c2ccccc21 was read as TCR CD3 inh 6, Apaf-1 inh 2, TDP2 inh -19, SIAE inh -1, PAD4 FP inh -1 and GSTO1 inh -3.
For Cc1cc(=O)n(-c2ccc(O)cc2)[nH]1 the results were TCR CD3 inh 1, Apaf-1 inh 21, TDP2 inh 56*, SIAE inh 6, PAD4 FP inh 61*, GSTO1 inh 73*, GSTO1 confirm 8, PAD4 FP conf -3 and TDP2 confirm 15.
For Cn1c2ccccc2c(=O)c2ccc(C#CC3(N)CCCCC3)cc21 the results were TCR CD3 inh 5, Apaf-1 inh 38, TDP2 inh -3, SIAE inh -3, PAD4 FP inh 0 and GSTO1 inh -10.
For CN1c2ccccc2C(C)(C)C12C=Nc1c(ccc3ccccc13)O2 (stereo not drawn) the results were TCR CD3 inh -4, Apaf-1 inh 26, TDP2 inh 33*, SIAE inh 7, PAD4 FP inh -1, GSTO1 inh 90*, GSTO1 confirm 6 and TDP2 confirm 5.
`FC(F)(F)c1ccccc1NC(=S)N1CCCC1` gave TCR CD3 inh 7, Apaf-1 inh 7, TDP2 inh -19, SIAE inh 5, PAD4 FP inh -6 and GSTO1 inh 4.
COc1ccc(NC(=S)Nc2ccc3nsnc3c2)cc1 was read as TCR CD3 inh 4, Apaf-1 inh 97*, TDP2 inh 76*, SIAE inh 9, PAD4 FP inh 68*, GSTO1 inh 86*, GSTO1 confirm 80*, PAD4 FP conf -4, Apaf-1 inh conf 97*, Rh110 interf inh 16, Fluor interf inh >100 and TDP2 confirm 80*.
Screening CN(CC(=O)Nc1ccccc1Cl)C(=O)COC(=O)c1ccc(=O)n(Cc2ccccc2)n1 returned TCR CD3 inh -3, Apaf-1 inh -3, TDP2 inh 12, SIAE inh 4, PAD4 FP inh -4 and GSTO1 inh 10.
For Oc1ccc(Cl)cc1-c1cc(C(F)(F)C(F)F)nc(-c2ccccc2)n1 the results were TCR CD3 inh -2, Apaf-1 inh -5, TDP2 inh -6, SIAE inh -9, PAD4 FP inh -2 and GSTO1 inh 1.
`COc1ccc(N2C(=O)/C(=C/c3cccs3)NC2=S)cc1` gave TCR CD3 inh -1, Apaf-1 inh 2, TDP2 inh 4, SIAE inh 11, PAD4 FP inh 1 and GSTO1 inh 4.
Screening COc1ccc(C2C(C(=O)/C=C/c3ccco3)=C(O)C(=O)N2CCN2CCOCC2)cc1 (stereo not drawn) returned TCR CD3 inh 1, Apaf-1 inh -3, TDP2 inh -5, SIAE inh 10, PAD4 FP inh -3 and GSTO1 inh 12.
